{"data": "Results collected from several papers", "observed": "metabolic stability"}
{"SMILES": "COc1ccc(-c2nc3ccc(OC)cn3c2N(C)c2ccc(F)cc2)nc1", "system": "rat, hepatocytes", "endpoint": "hepatocyte CLint", "result": "> 300 µL/min/10⁶ cells"}
{"SMILES": "O=c1ccc2ccc(O)cc2o1", "system": "rat, liver S9", "conditions": "2 µM, pH 7.4", "endpoint": "scaled CLint", "result": "787 mL/min/kg"}
{"SMILES": "C[C@H](C(=O)NC1Cc2ccccc2C1)c1ccccc1", "system": "rat, liver microsomes", "conditions": "1 µM", "endpoint": "microsomal CLint", "result": "> 200 µL/min/mg"}
{"SMILES": "c1ccc(-c2nc3n(c2-c2ccncc2)CCC3)nc1", "system": "rat, hepatocytes", "endpoint": "hepatocyte CLint", "result": "4.8 µL/min/10⁶ cells"}
{"SMILES": "CC(=O)c1cccc(OCc2cc(C(=O)N(C)[C@@H](C)c3ccccn3)no2)c1", "system": "rat, liver microsomes", "endpoint": "scaled CLint", "result": "770 mL/min/kg"}
{"SMILES": "C[C@H](C(=O)NC1Cc2ccccc2C1)c1ccc(F)cc1", "system": "rat, liver microsomes", "conditions": "1 µM", "endpoint": "microsomal CLint", "result": "> 200 µL/min/mg"}
{"SMILES": "CC(C)N1Cc2cc(C(F)(F)F)ncc2C2=CN=C(NCc3c(F)ccc4c3CCO4)N3C=NC(C1=O)C23 (stereo not drawn)", "system": "rat, liver microsomes", "conditions": "100 µM, 30 min", "endpoint": "scaled CLint", "result": "18.9 mL/min/kg"}
{"SMILES": "COc1ccc(-c2nc3ccc(OC)cn3c2Nc2ccc(F)cc2)nc1", "system": "rat, hepatocytes", "endpoint": "hepatocyte CLint", "result": "76 µL/min/10⁶ cells"}
{"SMILES": "O=c1[nH]c(=S)n(Cc2ccc(Cl)cc2CNCC(F)(F)F)c2cc[nH]c12", "system": "rat, hepatocytes", "endpoint": "hepatocyte CLint", "result": "30 µL/min/10⁶ cells"}
{"SMILES": "COc1ccc(-c2nc3ccccn3c2N(C)c2ccc(F)cc2)nc1", "system": "rat, hepatocytes", "endpoint": "hepatocyte CLint", "result": "> 300 µL/min/10⁶ cells"}
{"SMILES": "O=C(Nc1ccc(N2C(=O)c3cccc(Cl)c3C2=O)c(Cl)c1)c1ncccc1Cl", "system": "rat, liver microsomes", "conditions": "1 µM, pH 7.4", "endpoint": "scaled CLint", "result": "39.9 mL/min/kg"}
{"SMILES": "CS(=O)(=O)c1ccc(-c2cnc(N)c(-c3ccc(C(F)(F)F)nc3)c2)cc1", "system": "male rat, liver microsomes", "conditions": "1 µM", "endpoint": "microsomal CLint", "result": "< 11.6 µL/min/mg"}
{"SMILES": "CC(F)(F)CN1Cc2cc(C(F)(F)F)ncc2C2=CN=C(NCc3c(F)ccc4c3CCO4)N3C=NC(C1=O)C23 (stereo not drawn)", "system": "rat, liver microsomes", "conditions": "100 µM, 30 min", "endpoint": "scaled CLint", "result": "16.6 mL/min/kg"}
{"SMILES": "CCOc1c(O)cc(Br)c2c1CN1CCc3cc(OCC(F)F)c(O)cc3[C@@H]1C2", "system": "rat, liver S9", "conditions": "2 µM, pH 7.4", "endpoint": "scaled CLint", "result": "902 mL/min/kg"}
{"SMILES": "Cc1cccnc1C(=O)Nc1ccc(N2C(=O)c3cccc(Cl)c3C2=O)c(Cl)c1", "system": "rat, liver microsomes", "conditions": "1 µM, pH 7.4", "endpoint": "scaled CLint", "result": "95.9 mL/min/kg"}
